According to ChEMBL document CHEMBL4130494, “Crassiflorone derivatives that inhibit Trypanosoma brucei glyceraldehyde-3-phosphate dehydrogenase (TbGAPDH) and Trypanosoma cruzi trypanothione reductase (TcTR) and display trypanocidal activity” (Eur J Med Chem, 2017):
≈ marks a conversion by molar mass, not a printed value. Calls of active or inactive are those of the source. The rule behind the calls is not given here.

Assays:
Trypanosoma brucei = experiment: Inhibition of Trypanosoma brucei glyceraldehyde-3-phosphate dehydrogenase at 10 uM using GAP as substrate in presence of NAD+ by spectrophotometric method relative to control
Summary of the method: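 Recombinant TbGAPDH (200–300 μg protein) in 10 mM triethanolamine, 1.7 mM NaHCO3, 100 mM KCl, 5 mM MgSO4, 1 mM EDTA, pH 7.6, 25 °C, with 400 μM NAD+, 500 μM KH2PO4, 300 μM GAP; NAD+ reduction followed at 340 nm; inhibitors from DMSO stocks; triplicate; reported as percentage activity.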

[1] = molecular target: Trypanothione reductase (Trypanosoma cruzi) (UniProt P28593); experiment: Inhibition of Trypanosoma cruzi trypanothione reductase assessed as reduction in NADPH consumption at 5 uM using 100 uM trypanothione disulfide as substrate by spectrophotometric method relative to control
Chain of Trypanothione reductase (Trypanosoma cruzi) (P28593 whole entry, looked up): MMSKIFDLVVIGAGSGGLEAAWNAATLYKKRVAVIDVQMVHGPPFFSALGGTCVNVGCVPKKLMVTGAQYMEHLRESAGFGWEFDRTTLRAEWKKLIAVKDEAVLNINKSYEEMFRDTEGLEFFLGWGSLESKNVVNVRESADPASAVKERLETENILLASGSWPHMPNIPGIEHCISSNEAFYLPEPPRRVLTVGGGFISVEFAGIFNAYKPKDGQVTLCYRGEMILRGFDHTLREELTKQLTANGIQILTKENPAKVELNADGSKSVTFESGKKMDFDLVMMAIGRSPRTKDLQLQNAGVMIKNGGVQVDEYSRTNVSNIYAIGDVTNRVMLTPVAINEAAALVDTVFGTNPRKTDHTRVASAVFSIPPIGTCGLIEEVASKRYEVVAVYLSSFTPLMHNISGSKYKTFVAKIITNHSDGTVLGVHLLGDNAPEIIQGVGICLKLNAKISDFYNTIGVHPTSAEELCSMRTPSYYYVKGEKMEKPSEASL
Summary of the method: (§1)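 Recombinant TcTR (5–10 mU) at 25 °C in 40 mM HEPES, 1 mM EDTA, pH 7.5, 100 μM NADPH, 5% DMSO; started with trypanothione disulfide; NADPH consumption read at 340 nm; percentage inhibition calculated.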

[2] = molecular target: Trypanothione reductase (Trypanosoma cruzi) (UniProt P28593); experiment: Inhibition of Trypanosoma cruzi trypanothione reductase assessed as reduction in NADPH consumption at 5 uM using 40 uM trypanothione disulfide as substrate by spectrophotometric method relative to control; summary of the method: as §1
[3] = test system: Trypanosoma brucei brucei; experiment: Growth inhibition of Trypanosoma brucei brucei Lister 427 bloodstream forms at 5 uM by SYBR Green based assay relative to control; type: functional; details: read-out: GI
hERG (KCNH2) = hERG (KCNH2) (Homo sapiens, UniProt Q12809); experiment: Inhibition of Tracer Red binding to human ERG expressed in membranes at 10 uM by fluorescence polarization assay relative to control; details: membranes expressing human ERG, probe Tracer Red
Chain of hERG (KCNH2) (Q12809 whole entry): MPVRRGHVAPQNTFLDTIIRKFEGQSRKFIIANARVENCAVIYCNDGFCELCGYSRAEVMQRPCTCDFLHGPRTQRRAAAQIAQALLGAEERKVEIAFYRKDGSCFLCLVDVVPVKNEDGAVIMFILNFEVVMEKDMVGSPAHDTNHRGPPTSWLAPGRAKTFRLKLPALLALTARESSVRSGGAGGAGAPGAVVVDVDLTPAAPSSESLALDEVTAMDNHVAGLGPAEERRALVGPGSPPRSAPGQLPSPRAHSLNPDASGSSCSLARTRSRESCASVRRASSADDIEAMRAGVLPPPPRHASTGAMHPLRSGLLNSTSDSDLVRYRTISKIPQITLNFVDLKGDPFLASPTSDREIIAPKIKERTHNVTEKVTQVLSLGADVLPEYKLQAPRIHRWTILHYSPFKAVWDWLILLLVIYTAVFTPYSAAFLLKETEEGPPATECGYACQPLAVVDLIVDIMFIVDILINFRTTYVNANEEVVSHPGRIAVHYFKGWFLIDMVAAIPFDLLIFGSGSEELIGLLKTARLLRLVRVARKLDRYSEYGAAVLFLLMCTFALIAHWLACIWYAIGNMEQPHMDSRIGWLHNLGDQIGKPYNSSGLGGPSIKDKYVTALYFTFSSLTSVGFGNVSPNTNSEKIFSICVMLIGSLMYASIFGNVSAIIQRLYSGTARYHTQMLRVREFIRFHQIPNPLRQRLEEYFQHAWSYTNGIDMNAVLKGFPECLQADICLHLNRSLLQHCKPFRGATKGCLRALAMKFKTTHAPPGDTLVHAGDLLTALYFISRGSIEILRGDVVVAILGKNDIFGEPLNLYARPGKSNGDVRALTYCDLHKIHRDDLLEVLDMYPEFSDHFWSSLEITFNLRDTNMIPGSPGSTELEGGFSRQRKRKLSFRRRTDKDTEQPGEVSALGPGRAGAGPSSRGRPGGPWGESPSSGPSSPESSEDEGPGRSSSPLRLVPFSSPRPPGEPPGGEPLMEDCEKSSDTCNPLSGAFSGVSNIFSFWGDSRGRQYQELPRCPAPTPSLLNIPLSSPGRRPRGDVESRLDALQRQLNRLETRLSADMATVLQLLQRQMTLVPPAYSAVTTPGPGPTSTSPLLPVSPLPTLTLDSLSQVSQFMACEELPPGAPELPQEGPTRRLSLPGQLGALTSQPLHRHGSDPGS
Summary of the method: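 Fluorescence polarization displacement of a high-affinity red fluorescent tracer from hERG channel–containing membrane fraction.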

CYP1A2 = molecular target: T1, CYP1A2 (Homo sapiens, UniProt P05177); experiment: Inhibition of human CYP1A2 at 10 uM by P450-Glo assay relative to control; type: ADME
T1 sequence (P05177 whole entry): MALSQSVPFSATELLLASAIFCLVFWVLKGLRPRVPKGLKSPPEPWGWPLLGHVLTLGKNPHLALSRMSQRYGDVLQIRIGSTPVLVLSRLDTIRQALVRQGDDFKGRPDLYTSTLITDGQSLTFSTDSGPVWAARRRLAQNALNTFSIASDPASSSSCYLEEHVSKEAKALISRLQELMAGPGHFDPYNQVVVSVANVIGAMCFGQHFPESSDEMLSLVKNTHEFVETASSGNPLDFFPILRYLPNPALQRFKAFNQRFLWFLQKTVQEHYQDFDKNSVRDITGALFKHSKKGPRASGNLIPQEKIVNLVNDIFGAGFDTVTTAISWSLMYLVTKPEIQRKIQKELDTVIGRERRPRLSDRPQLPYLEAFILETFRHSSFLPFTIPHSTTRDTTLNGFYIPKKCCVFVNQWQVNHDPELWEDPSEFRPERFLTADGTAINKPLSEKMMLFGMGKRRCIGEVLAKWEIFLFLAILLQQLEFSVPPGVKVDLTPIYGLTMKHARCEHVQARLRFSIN
Summary of the method: (§2)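 P450-Glo luminescent platform: CYP action on each substrate generates light; decreased light taken as inhibition.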

CYP2C9 = CYP2C9 (Homo sapiens, UniProt P11712); experiment: Inhibition of human CYP2C9 at 10 uM by P450-Glo assay relative to control; type: ADME; summary of the method: as §2
Chain of CYP2C9 (P11712 whole entry): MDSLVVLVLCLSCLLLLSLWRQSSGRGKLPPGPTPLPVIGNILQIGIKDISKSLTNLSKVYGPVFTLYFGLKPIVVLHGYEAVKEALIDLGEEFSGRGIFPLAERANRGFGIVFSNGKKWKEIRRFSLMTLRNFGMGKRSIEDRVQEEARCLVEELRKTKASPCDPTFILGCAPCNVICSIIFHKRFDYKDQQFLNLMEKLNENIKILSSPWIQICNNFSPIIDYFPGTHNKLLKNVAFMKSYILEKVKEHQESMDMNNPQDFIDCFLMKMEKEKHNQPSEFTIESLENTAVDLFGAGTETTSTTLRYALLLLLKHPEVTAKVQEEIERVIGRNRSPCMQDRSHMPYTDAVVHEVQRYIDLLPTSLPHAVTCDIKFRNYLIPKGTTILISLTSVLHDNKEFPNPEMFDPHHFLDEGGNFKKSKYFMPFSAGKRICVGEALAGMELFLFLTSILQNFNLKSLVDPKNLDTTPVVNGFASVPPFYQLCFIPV

CYP2C19 = CYP2C19 (Homo sapiens, UniProt P33261); experiment: Inhibition of human CYP2C19 at 10 uM by P450-Glo assay relative to control; type: ADME; summary of the method: as §2
Chain of CYP2C19 (P33261 whole entry): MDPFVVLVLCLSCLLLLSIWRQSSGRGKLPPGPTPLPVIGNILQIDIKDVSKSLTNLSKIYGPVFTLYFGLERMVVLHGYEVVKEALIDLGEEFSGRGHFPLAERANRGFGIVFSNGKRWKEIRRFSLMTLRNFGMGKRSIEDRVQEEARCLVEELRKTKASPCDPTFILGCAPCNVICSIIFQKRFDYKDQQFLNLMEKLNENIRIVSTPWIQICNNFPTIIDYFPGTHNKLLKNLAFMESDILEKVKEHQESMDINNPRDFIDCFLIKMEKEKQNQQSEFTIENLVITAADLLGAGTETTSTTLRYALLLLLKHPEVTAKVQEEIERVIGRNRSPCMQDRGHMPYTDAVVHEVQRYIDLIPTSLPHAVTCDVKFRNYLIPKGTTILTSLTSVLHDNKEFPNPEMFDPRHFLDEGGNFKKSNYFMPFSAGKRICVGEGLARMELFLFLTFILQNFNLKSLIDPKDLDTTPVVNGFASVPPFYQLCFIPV

CYP2D6 = CYP2D6 (Homo sapiens, UniProt P10635); experiment: Inhibition of human CYP2D6 at 10 uM by P450-Glo assay relative to control; type: ADME; summary of the method: as §2
Chain of CYP2D6 (P10635 whole entry): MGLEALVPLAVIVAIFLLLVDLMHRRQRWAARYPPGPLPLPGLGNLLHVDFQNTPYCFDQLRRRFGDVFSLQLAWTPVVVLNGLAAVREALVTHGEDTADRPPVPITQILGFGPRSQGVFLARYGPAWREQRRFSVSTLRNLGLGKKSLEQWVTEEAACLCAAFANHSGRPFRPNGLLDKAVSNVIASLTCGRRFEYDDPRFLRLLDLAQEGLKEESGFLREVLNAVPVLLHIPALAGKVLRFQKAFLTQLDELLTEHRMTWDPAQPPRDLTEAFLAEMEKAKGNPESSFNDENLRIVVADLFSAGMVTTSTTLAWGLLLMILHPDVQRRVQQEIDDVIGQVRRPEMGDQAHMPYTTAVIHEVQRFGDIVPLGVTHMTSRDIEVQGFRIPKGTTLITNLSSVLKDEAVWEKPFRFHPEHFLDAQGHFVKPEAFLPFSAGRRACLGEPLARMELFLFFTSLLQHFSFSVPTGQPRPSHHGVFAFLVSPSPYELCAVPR

CYP3A4 = CYP3A4 (Homo sapiens, UniProt P08684); experiment: Inhibition of human CYP3A4 at 10 uM by P450-Glo assay relative to control; type: ADME; summary of the method: as §2
Chain of CYP3A4 (P08684 whole entry): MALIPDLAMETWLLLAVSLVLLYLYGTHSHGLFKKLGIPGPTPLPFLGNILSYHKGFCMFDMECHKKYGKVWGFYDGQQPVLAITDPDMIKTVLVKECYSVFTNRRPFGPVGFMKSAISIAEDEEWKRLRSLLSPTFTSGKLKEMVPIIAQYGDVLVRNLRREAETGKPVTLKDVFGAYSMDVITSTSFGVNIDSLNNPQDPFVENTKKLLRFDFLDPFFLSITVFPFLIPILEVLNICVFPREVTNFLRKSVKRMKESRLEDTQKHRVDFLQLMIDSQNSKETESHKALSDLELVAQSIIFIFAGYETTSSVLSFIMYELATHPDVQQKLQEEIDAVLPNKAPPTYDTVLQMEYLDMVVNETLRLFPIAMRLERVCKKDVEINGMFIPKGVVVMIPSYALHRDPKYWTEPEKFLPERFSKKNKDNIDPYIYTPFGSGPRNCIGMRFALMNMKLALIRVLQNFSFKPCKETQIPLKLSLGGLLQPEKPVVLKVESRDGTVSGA

[4] = Cytotoxicity against human A549 cells assessed as cell growth at 10 uM by CellTiter-Glo assay relative to control; type: cell-based; details: read-out: Activity
Summary of the method: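 A549 cells; cellular ATP measured by CellTiter-Glo luminescence as a proxy for cell number; paclitaxel 10 μM as positive control.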

786-0 = experiment: Cytotoxicity against human 786-O cells assessed as mitochondrial viability at 10 uM by CMXRos staining based high-content imaging analysis relative to control; type: cell-based; details: 786-0, 10 µM
Summary of the method: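 786-O cells kept in RPMI-1640 with 2 mM glutamine, 10% FCS, streptomycin and penicillin G; mitochondria of live cells stained with MitoTracker Red CMXRos and imaged by high-content imaging.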

[5] = Solubility in PBS after overnight incubation by nephelometry; type: physicochemical
[6] = Solubility in pH 7.4 Hanks simulated body fluid after overnight incubation by nephelometry; type: physicochemical
[7] = molecular target: Trypanothione reductase (Trypanosoma cruzi) (UniProt P28593); experiment: Inhibition of Trypanosoma cruzi trypanothione reductase assessed as reduction in NADPH consumption at 10 uM using 100 uM trypanothione disulfide as substrate by spectrophotometric method; summary of the method: as §1
[8] = molecular target: Trypanothione reductase (Trypanosoma cruzi) (UniProt P28593); experiment: Inhibition of Trypanosoma cruzi trypanothione reductase assessed as reduction in NADPH consumption at 10 uM using 40 uM trypanothione disulfide as substrate by spectrophotometric method; summary of the method: as §1
Trypanothione reductase = Trypanothione reductase (Trypanosoma cruzi, UniProt P28593); experiment: Inhibition of Trypanosoma cruzi trypanothione reductase assessed as reduction in NADPH consumption using varying levels of trypanothione disulfide as substrate by Lineweaver-Burk plot analysis
Chain of Trypanothione reductase (P28593 whole entry): as the sequence (P28593 whole entry, looked up) above
Summary of the method: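 Recombinant T. cruzi TR (5-10 mU) at 25 °C in 40 mM HEPES, 1 mM EDTA, pH 7.5, with 100 μM NADPH and 5% DMSO. Reaction started with TS2 and NADPH consumption followed at 340 nm. TS2 varied at 20, 40, 60, 100 and 200 μM without inhibitor and at two fixed inhibitor concentrations. Inhibition type read from Lineweaver-Burk plots. Ki fitted from direct plot by non-linear least squares. Inhibitor assays run at least in duplicate.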

[9] = molecular target: T2, Pteridine reductase 1 (Leishmania major) (UniProt Q01782); experiment: Inhibition of Leishmania major pteridine reductase 1 assessed as reduction in conversion of dihydrobiopterin to tetrahydrobiopterin at 25 uM up to 50 mins in presence of NADPH by cytochrome c reduction coupled photometric assay relative to control
T2 sequence (whole entry): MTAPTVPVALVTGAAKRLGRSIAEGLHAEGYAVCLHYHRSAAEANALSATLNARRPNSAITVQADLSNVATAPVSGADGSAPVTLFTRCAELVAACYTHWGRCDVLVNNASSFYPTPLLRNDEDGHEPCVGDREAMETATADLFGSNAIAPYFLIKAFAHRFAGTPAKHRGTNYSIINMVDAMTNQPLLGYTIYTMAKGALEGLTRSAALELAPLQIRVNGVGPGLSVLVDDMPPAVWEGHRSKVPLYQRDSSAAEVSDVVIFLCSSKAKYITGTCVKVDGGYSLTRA

[10] = molecular target: T3, Pteridine reductase, putative (Trypanosoma brucei) (UniProt Q581W1); experiment: Inhibition of Trypanosoma brucei pteridine reductase 1 assessed as reduction in conversion of dihydrobiopterin to tetrahydrobiopterin at 25 uM up to 50 mins in presence of NADPH by cytochrome c reduction coupled photometric assay relative to control
T3 sequence (whole entry): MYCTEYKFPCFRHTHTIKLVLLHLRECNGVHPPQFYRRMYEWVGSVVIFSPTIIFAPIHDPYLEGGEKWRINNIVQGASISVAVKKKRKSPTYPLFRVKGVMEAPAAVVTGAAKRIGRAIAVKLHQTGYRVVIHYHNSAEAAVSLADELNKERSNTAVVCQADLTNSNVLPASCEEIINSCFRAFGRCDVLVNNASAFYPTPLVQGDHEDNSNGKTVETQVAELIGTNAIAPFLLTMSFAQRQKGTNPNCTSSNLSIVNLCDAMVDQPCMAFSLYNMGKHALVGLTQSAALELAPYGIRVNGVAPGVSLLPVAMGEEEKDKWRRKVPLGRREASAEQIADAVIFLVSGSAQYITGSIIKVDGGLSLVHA

[11] = molecular target: Trypanothione reductase (Trypanosoma cruzi) (UniProt P28593); experiment: Inhibition of Trypanosoma cruzi trypanothione reductase assessed as reduction in NADPH consumption at 2.5 uM using 100 uM trypanothione disulfide as substrate by spectrophotometric method relative to control; summary of the method: as §1
[12] = molecular target: Trypanothione reductase (Trypanosoma cruzi) (UniProt P28593); experiment: Inhibition of Trypanosoma cruzi trypanothione reductase assessed as reduction in NADPH consumption at 2.5 uM using 40 uM trypanothione disulfide as substrate by spectrophotometric method relative to control; summary of the method: as §1
[13] = molecular target: T2, Pteridine reductase 1 (Leishmania major); experiment: Inhibition of Leishmania major pteridine reductase 1 assessed as reduction in conversion of dihydrobiopterin to tetrahydrobiopterin at 10 uM up to 50 mins in presence of NADPH by cytochrome c reduction coupled photometric assay relative to control
[14] = molecular target: T3, Pteridine reductase, putative (Trypanosoma brucei); experiment: Inhibition of Trypanosoma brucei pteridine reductase 1 assessed as reduction in conversion of dihydrobiopterin to tetrahydrobiopterin at 10 uM up to 50 mins in presence of NADPH by cytochrome c reduction coupled photometric assay relative to control

SMILES	inhibition (Trypanosoma brucei)	inhibition at 10 µM (CYP1A2) [%]	inhibition at 10 µM (CYP2C9) [%]	inhibition at 10 µM (CYP2C19) [%]	inhibition at 10 µM (CYP2D6) [%]	inhibition at 10 µM (CYP3A4) [%]	solubility kinetic [5] [µM]	solubility kinetic [6] [µM]	inhibition [7] [%]	inhibition [8] [%]	inhibition [13] [%]	inhibition at 10 µM (hERG (KCNH2)) [%]	viability at 10 µM [4] [%]	Activity (786-0) [%]	other results
c1cc2cc(-c3ccc(C4(N5CCCC5)CCCCC4)s3)ccc2[nH]1															Ki (Trypanothione reductase): 4 µM
O=C1c2cc3ccccc3cc2C(=O)c2c1oc1c2c(=O)oc2ccccc21	inactive	38.5	42.4	35.7	55	7.93	35 (≈ 12.8 µg/mL)	70 (≈ 25.6 µg/mL)	7.9	2.1	5.16	9.77	140	89.59	inhibition [14]: 6.11%
O=C1C=C(Oc2ccccc2)C(=O)c2ccccc21	Active								29	23					

Further lines, with some results ahead:

inhibition (Trypanosoma brucei)	inhibition at 10 µM (CYP1A2) [%]	inhibition at 10 µM (CYP2C9) [%]	inhibition at 10 µM (CYP2C19) [%]	inhibition at 10 µM (CYP2D6) [%]	inhibition at 10 µM (CYP3A4) [%]	solubility kinetic [5] [µM]	solubility kinetic [6] [µM]	inhibition [7] [%]	inhibition [8] [%]	inhibition [13] [%]	SMILES	inhibition at 10 µM (hERG (KCNH2)) [%]	viability at 10 µM [4] [%]	Activity (786-0) [%]	other results
inactive	93.5	99.2	109	108	88.7	35 (≈ 13.1 µg/mL)	35 (≈ 13.1 µg/mL)				CC(=O)Oc1cccc2c1C(=O)c1oc3c(c1C2=O)c(=O)oc1ccccc13	86.8	183	90.52	inhibition [1]: 35.2%; inhibition [2]: 41%; inhibition of growth at 5 µM [3]: 38%
inactive	94.6	92.5	103	106	88.2	35 (≈ 13.1 µg/mL)	35 (≈ 13.1 µg/mL)	37	37.2		CC(=O)Oc1cccc2c1C(=O)c1c(oc3c1c(=O)oc1ccccc13)C2=O	4.02	157	98.86	
	48.2	32.4	46.1	71	14.8	70 (≈ 22.1 µg/mL)	70 (≈ 22.1 µg/mL)				O=C1c2ccccc2C(=O)c2c1oc1c2c(=O)oc2ccccc21	-20.3	146	89.15	inhibition [1]: 18%; inhibition [2]: 19.1%; inhibition [9]: -0.4%; inhibition [10]: -6.44%
	40.8	44.6	83.8	95.2	9.44	14 (≈ 4.65 µg/mL)	35 (≈ 11.6 µg/mL)			-5.5	O=C1c2cccc(O)c2C(=O)c2c1oc1c2c(=O)oc2ccccc21	19.5	167	85.82	inhibition [11]: 11.6%; inhibition [12]: 42.9%
88%	87.2	61.6	71	101	22.1	70 (≈ 24.2 µg/mL)	35 (≈ 12.1 µg/mL)	8.1	20.6	2.98	COc1cccc2c1C(=O)c1c(oc3c1c(=O)oc1ccccc13)C2=O	-58	130	96.22	inhibition of growth at 5 µM [3]: 29%; inhibition [14]: -6.79%
